Measured values from ChEMBL document CHEMBL1268883, “Plasma-mediated release of morphine from synthesized prodrugs” (Bioorg Med Chem Lett, 2010).

What was measured:
[1] = Induction of morphine release at 37.5 nmol in presence of 50% rat plasma assessed as disappearance of compound peak during 5 to 10 mins at 250 uM; assay type: cell-free; details: read-out: Activity
How it was run: (§1)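 PDA (250 µM) incubated with 50% plasma in PBS at 37 °C. Aliquots were withdrawn at intervals, quenched with 2 vol ice-cold 10% DMSO/acetonitrile and centrifuged. The supernatant was analysed by UPLC, following the PDA peak (4.3–4.4 min) and the morphine peak. Morphine was calculated from a morphine standard curve.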

[2] = Induction of morphine release at 37.5 nmol in presence of 50% mouse plasma assessed as disappearance of compound peak during 5 to 10 mins at 250 uM; assay type: cell-free; details: read-out: Activity; how it was run: as §1
[3] = Induction of morphine release at 37.5 nmol in presence of 50% human plasma assessed as disappearance of compound peak during 5 to 10 mins at 250 uM; assay type: cell-free; details: read-out: Activity; how it was run: as §1
[4] = Induction of morphine release in PBS solution assessed as morphine induced inhibition of forskolin-induced cAMP production ny chemiluminescent assay; assay type: physicochemical; details: buffer
How it was run: (§2)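 PDA (0.8 mM) was preincubated 24 h with PBS or 50% human plasma. SK-N-SH cells were switched to serum-free medium, exposed to the solutions (equivalent to 5 µM prodrug) for 15 min, then given 5 µM forskolin or vehicle for 15 min. Cells were rinsed and lysed, and cAMP was measured by chemiluminescent assay against a cAMP standard curve.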

[5] = Stability in PBS solution up to 24 hrs; assay type: physicochemical; details: buffer
How it was run: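 PDA incubated in PBS under the plasma-incubation conditions for up to 24 h, then analysed by UPLC.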

[6] = test system: SK-N-SH; experiment: Induction of morphine release in human SK-N-SH cells assessed as morphine induced inhibition of forskolin-induced cAMP production ny chemiluminescent assay; assay type: cell-based; how it was run: as §2
[7] = Induction of morphine release at 37.5 nmol in presence of 50% guinea pig plasma assessed as disappearance of compound peak during 5 to 10 mins at 250 uM; assay type: cell-free, Cavia porcellus; details: read-out: Activity; how it was run: as §1
[8] = Induction of morphine release at 37.5 nmol in presence of guinea pig plasma assessed as morphine level per ml plasma by UPLC; assay type: cell-free, Cavia porcellus
How it was run: (§3)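 Rates were taken from the linear 0–15 min time points. The mix held 37.5 nmol PDB initial and 150 µl plasma or enzyme sample (BCE 0.5 U/ml, HSA 25 mg/ml) in 300 µl total at 37 °C. After ANDM deproteinisation, morphine was measured by UPLC. Rates are expressed per ml of plasma or of enzyme sample at its human-plasma level.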

[9] = Induction of morphine release at 37.5 nmol in presence of 25 mg/ml HSA assessed as morphine level after 15 mins by UPLC; details: human, 0.25 h
How it was run: (§4)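 PDB (37.5 nmol initial) incubated at 37 °C in 300 µl total with 150 µl sample: purified human serum BCE (0.5 U/ml) or HSA (25 mg/ml), both equivalent to 50% of serum levels, or 50% human plasma in PBS. Aliquots taken over time, mixed with 2 vol ice-cold 10% DMSO in acetonitrile, centrifuged. Supernatant run on UPLC. Morphine quantified from morphine standard curve (1.6–1.75 min peak area).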

[10] = test system: Plasma; experiment: Induction of morphine release at 37.5 nmol in presence of rat plasma assessed as morphine level per ml plasma by UPLC; assay type: cell-free; how it was run: as §3
[11] = Induction of morphine release at 37.5 nmol in presence of 0.5 U/ml butyryl choline esterase assessed as morphine level after 15 mins by UPLC; assay type: physicochemical; details: isolated protein, 0.25 h; how it was run: as §4
[12] = test system: Plasma; experiment: Induction of morphine release at 37.5 nmol in presence of mouse plasma assessed as morphine level per ml plasma by UPLC; assay type: cell-free; how it was run: as §3
[13] = test system: Plasma; experiment: Induction of morphine release at 37.5 nmol in presence of 50% human plasma after 6 hrs by UPLC; assay type: cell-free; how it was run: as §4
[14] = Induction of morphine release at 37.5 nmol in presence of 0.5 U/ml butyryl choline esterase assessed as morphine level after 3 to 6 hrs by UPLC; assay type: physicochemical; details: isolated protein; how it was run: as §4
[15] = test system: Plasma; experiment: Induction of morphine release at 37.5 nmol in presence of 50% human plasma after 15 mins by UPLC; assay type: cell-free; details: 0.25 h; how it was run: as §4
[16] = Induction of morphine release at 37.5 nmol in presence of butyryl choline esterase assessed as morphine level per mg of protein by UPLC; details: isolated protein
[17] = Induction of morphine release at 37.5 nmol in presence of 25 mg/ml HSA assessed as morphine level after 2 to 6 hrs by UPLC; details: human; how it was run: as §4
[18] = Induction of morphine release at 37.5 nmol in presence of HSA assessed as morphine level per mg of protein by UPLC; details: human
[19] = test system: Plasma; experiment: Induction of morphine release at 37.5 nmol in presence of human plasma assessed as morphine level per ml plasma by UPLC; assay type: cell-free; how it was run: as §3

Structure (SMILES) | metabolised at 250 µM [1] [%] | metabolised at 250 µM [2] [%] | metabolised at 250 µM [3] [%] | Activity [4] | Stability [5] | Activity [6] | metabolised at 250 µM [7] [%] | Activity [8] [nmol/min] | Activity [9] [%] | Activity [10] [nmol/min] | Activity [11] [%] | Activity [12] [nmol/min] | Activity [13] [%] | Activity [14] [%] | Activity [15] [%] | Activity [16] [nmol/min] | Activity [17] [%] | Activity [18] [nmol/min] | Activity [19] [nmol/min]
CN1CC[C@]23c4c5ccc(OC(=O)CCC(=O)OC(C)(C)C)c4O[C@H]2[C@@H](O)C=C[C@H]3[C@H]1C5 | > 90 | > 90 | > 90 | Not Active | Stable | Active | > 90 | – | – | – | – | – | – | – | – | – | – | – | –
CN1CC[C@]23c4c5ccc(OC(=O)c6ccc(OCC(=O)NCCOCCOCCNC(=O)OC(C)(C)C)cc6)c4O[C@H]2[C@@H](O)C=C[C@H]3[C@H]1C5 | – | – | – | – | – | – | – | 2.9 | 1 | 4.2 | 2.5 | 20.9 | 20 | 4 | 4 | 0.8 | 2 | 0.3 | 1.1
